Laboratory results: ChEMBL document CHEMBL1687710, “Heterocyclic compounds that inhibit Rev-RRE function and human immunodeficiency virus type 1 replication” (Antimicrob Agents Chemother, 2008)
Active and inactive are the calls of the source. No cut-off for these calls is given here.

Tests used:
[1] = Cytotoxicity against african green monkey 5BD.1 cells after 2 days by MTS assay; assay type: cell-based; details: chlorocebus aethiops, read-out: TC50
How it was run: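 5BD.1 cells (COS-derived, Rev-dependent Gag-Pol particle producers; 20,000/well) were given compound at 0.1–30 μM for 16 h, then refreshed with compound for 24 h more. Cells were collected at 40 h for the MTS proliferation assay, with formazan read at 492 nm versus untreated cells. TC50 was by curve fit.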

[2] = Inhibition of HIV1 Rev expressed in african green monkey 5BD.1 cells assessed as inhibition of p24 antigen treated for 16 hrs after washout with medium again readded for 24 hrs by ELISA
[3] = Inhibition of HIV1 Rev expressed in human HeLa cells co-expressing renilla luciferase reporter gene assessed as inhibition of renilla luciferase expression after 24 hrs; assay type: cell-based; details: Human immunodeficiency virus 1, HeLa
How it was run: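 HeLa line with stably integrated Rev-dependent Renilla luciferase reporter (CMV promoter) plus bicistronic firefly luciferase/HIV-1 IIIB rev construct under Tet-Off; doxycycline withdrawn to induce Rev and both luciferases while compound added at various concentrations.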

HeLa = test: Inhibition of HIV1 Rev expressed in human HeLa cells co-expressing firefly luciferase reporter gene assessed as inhibition of firefly luciferase expression after 24 hrs; assay type: cell-based; details: Human immunodeficiency virus 1
How it was run: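 HeLa line with an integrated Rev-dependent Renilla luciferase reporter, plus firefly luciferase and HIV-1 IIIB Rev under Tet-Off control. Doxycycline was removed to induce expression alongside compound at various concentrations. Cells were plated at 2 × 10^4/well in triplicate.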

[4] = Cytotoxicity against human MT4 cells after 5 days by MTS assay; assay type: cell-based; details: read-out: TC50
How it was run: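 MT-4 T cells were incubated with compound for 5 days. Toxicity was by MTS tetrazolium reduction, with formazan absorbance at 492 nm compared with cells given no compound.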

[5] = tested on: Human immunodeficiency virus 1; test: Antiviral activity against HIV1 NL4-3 infected in human SupT1 cells assessed as inhibition of viral growth at 8 uM after 30 days by p24 ELISA; assay type: functional, organism-based; details: SUP-T1
How it was run: (§1)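 SupT1 cells (5 × 10^6) were Polybrene-treated and infected with NL4-3 (50 ng p24 equivalents), then washed. They were cultured in RPMI/10% FCS with compound at fixed levels (0.8 and 8 μM, or 1 and 10 μM) or none. Cultures were split every 3 days with fresh compound-containing medium for 30–31 days. Supernatant p24 was measured by ELISA.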

[6] = tested on: Human immunodeficiency virus 1; test: Inhibition of HIV1 Rev-radiolabeled Rev response element interaction at up to 100 uM after 10 mins by electrophoretic mobility shift assay
How it was run: (§2)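 A 234-bp RRE RNA was transcribed with [32P]UTP and T7 polymerase, then refolded (80°C 3 min, slow cooling). RRE (0.5 ng) was incubated with bacterial Rev (38 ng) in HEPES-KOH pH 7.8, 200 mM KCl, 4 mM MgCl2, glycerol with compound (up to 100 μM) on ice for 10 min. Complexes were resolved by PAGE and read by phosphorimager.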

[7] = Inhibition of HIV1 Rev-Rev response element-mediated p24 antigen production expressed in human HEK 293T cells after 72 hrs; details: Human immunodeficiency virus 1, HEK-293T
HEK-293T = test: as above; details: Human immunodeficiency virus 1
[8] = tested on: Human immunodeficiency virus 1; test: Antiviral activity against HIV1 NL4-3 infected in human 293T cells assessed as inhibition of p24 synthesis at 8 uM after 24 hrs by Western blotting
U1 = test: Cytotoxicity against human U1 cells after 3 days by MTS assay; assay type: cell-based; details: u1, 72 h
[9] = tested on: Human immunodeficiency virus 1; test: Antiviral activity against HIV1 infected in TNFalpha-stimulated human U1 cells assessed as inhibition of p24 synthesis at 5 uM after 24 hrs by Western blotting; assay type: functional, organism-based
How it was run: (§3)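 U1 cells carrying integrated provirus were induced with TNF-α and given compound (5 or 10 μM). After 24 h, cells were harvested and analysed by Western blot for p24, Pr55gag and Nef using p24- and Nef-specific monoclonal antibodies.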

[10] = tested on: Human immunodeficiency virus 1; test: Antiviral activity against HIV1 infected in TNFalpha-stimulated human U1 cells assessed as inhibition of viral replication after 72 hrs; assay type: functional, organism-based; details: for EC50: Human immunodeficiency virus 1, U1, 72 h
How it was run: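 U1 cells (50,000/ml, RPMI/10% FCS) were induced with 5 ng/ml TNF-α and given compound at the same time over a six-point range from 0 to 11.9 or 25.1 μM, for 3 days. Supernatant reverse transcriptase activity was read. Cell toxicity was by MTS reduction (formazan at 492 nm) relative to untreated cells. Values were interpolated between bracketing points.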

[11] = Inhibition of Mason-Pfizer monkey virus […]constitutive transport element-mediated p24 antigen production expressed in human HEK 293T cells after 72 hrs
[12] = tested on: Human immunodeficiency virus 1; test: Antiviral activity against HIV1 infected in TNFalpha-stimulated human U1 cells assessed as inhibition of Pr55gag synthesis at 5 uM after 24 hrs by Western blotting; assay type: functional, organism-based; how it was run: as §3
[13] = tested on: Human immunodeficiency virus 1; test: Antiviral activity against HIV1 Brazilian isolate 93BR021 infected in PHA-stimulated human PBMC assessed as inhibition of viral replication after 7 days; assay type: functional, organism-based; details: Human immunodeficiency virus 1, Brazilian isolate 93BR021, 168 h
How it was run: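 PHA-stimulated (4 μg/ml, 48–72 h) PBMCs pooled from at least two donors, kept in 20 U/ml IL-2, 5 × 10^4 cells/well. Infected with primary isolate 93BR021 (CCR5-tropic, subtype B) at MOI ≈0.1 with nine compound concentrations, triplicate wells, for 7 days. Supernatant reverse transcriptase activity was read, then cell MTS toxicity. EC50 was interpolated between bracketing points.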

[14] = tested on: Human immunodeficiency virus 1; test: Antiviral activity against HIV1 NL4-3 infected in human SupT1 cells assessed as inhibition of viral growth at 0.8 uM after 30 days by p24 ELISA; assay type: functional, organism-based; details: SUP-T1; how it was run: as §1
[15] = tested on: Human immunodeficiency virus 1; test: Antiviral activity against HIV1 infected in TNFalpha-stimulated human U1 cells assessed as inhibition of Nef synthesis at 5 uM after 24 hrs by Western blotting; assay type: functional, organism-based; how it was run: as §3
[16] = tested on: Human immunodeficiency virus 1; test: Antiviral activity against HIV1 NL4-3 infected in human 293T cells assessed as inhibition of Nef synthesis at 8 uM after 24 hrs by Western blotting
[17] = tested on: Human immunodeficiency virus 1; test: Inhibition of HIV1 Rev-radiolabeled Rev response element interaction after 10 mins by electrophoretic mobility shift assay; how it was run: as §2
[18] = tested on: Human immunodeficiency virus 1; test: Antiviral activity against HIV1 infected in TNFalpha-stimulated human U1 cells assessed as inhibition of Nef synthesis at 10 uM after 24 hrs by Western blotting; assay type: functional, organism-based; how it was run: as §3
[19] = tested on: Human immunodeficiency virus 1; test: Antiviral activity against HIV1 NL4-3 infected in human SupT1 cells assessed as inhibition of viral growth at 1 uM after 30 days by p24 ELISA; assay type: functional, organism-based; details: SUP-T1; how it was run: as §1
[20] = tested on: Human immunodeficiency virus 1; test: Antiviral activity against HIV1 infected in TNFalpha-stimulated human U1 cells assessed as inhibition of Pr55gag synthesis at 10 uM after 24 hrs by Western blotting; assay type: functional, organism-based; how it was run: as §3
[21] = tested on: Human immunodeficiency virus 1; test: Antiviral activity against HIV1 NL4-3 infected in human 293T cells assessed as inhibition of p24 synthesis at 10 uM after 24 hrs by Western blotting
[22] = tested on: Human immunodeficiency virus 1; test: Antiviral activity against HIV1 NL4-3 infected in human SupT1 cells assessed as inhibition of viral growth at 10 uM after 30 days by p24 ELISA; assay type: functional, organism-based; details: SUP-T1; how it was run: as §1
[23] = tested on: Human immunodeficiency virus 1; test: Antiviral activity against HIV1 NL4-3 infected in human 293T cells assessed as inhibition of Nef synthesis at 10 uM after 24 hrs by Western blotting
[24] = tested on: Human immunodeficiency virus 1; test: Antiviral activity against HIV1 infected in TNFalpha-stimulated human U1 cells assessed as inhibition of p24 synthesis at 10 uM after 24 hrs by Western blotting; assay type: functional, organism-based; how it was run: as §3

SMILES | CC50 at 48 h [1] [µM] | EC50 [2] [µM] | EC50 [3] [µM] | TC50 (HeLa) [µM] | CC50 at 120 h [4] [µM] | further results
CC(=O)Nc1cccc2n[se]nc12 | > 30 | 10 | 8.99 | 51.6 | > 100 | 
CCOC(=O)c1c(N)ncn1-c1ccccc1 | > 30 | 30 | 11 | 33 | > 100 | 
CS(=O)(=O)c1ncc(-c2ccc(Br)cc2)cn1 | > 30 | 0.2 | 7.48 | 30.9 | 10 | 
Fc1ccc(Nc2ncnc3ccccc23)cc1Cl | > 30 | 3 | 8.98 | > 40.8 |  | 
COc1ccc2nc(C(F)(F)F)c(C#N)c(N)c2c1 | > 30 | 2.5 | 2.24 | 17.2 | 28 | Activity [5]: Active; inhibition [6]: inactive; EC50 [7]: 1.9 µM; inhibition (HEK-293T): Dose-dependent effect; Activity [8]: Active; Activity (U1): Toxic; Activity [9]: Active; Activity [10]: Dose-dependent effect; EC50 [10]: < 0.25 µM; EC50 [11]: > 15 µM; Activity [12]: Active; EC50 [13]: 0.63 µM; Activity [14]: Active; Activity [15]: inactive; Activity [16]: inactive
O=c1c2ccccc2n2nnc3ccc(NCCCN4CCN(CCCNc5ccc6nnn7c8ccccc8c(=O)c5c67)CC4)c1c32 [TEMACRAZINE] |  |  |  |  |  | EC50 [10]: 2 µM
COC(=O)c1c(N)ncn1-c1ccc(C)cc1 | > 30 | 22 | 11.2 | > 41.8 | > 100 | 
NC[C@@H]1O[C@H](O[C@H]2[C@@H](O)[C@H](O[C@@H]3[C@@H](O)[C@H](N)C[C@H](N)[C@H]3O[C@H]3O[C@H](CN)[C@@H](O)[C@H](O)[C@H]3N)O[C@@H]2CO)[C@H](N)[C@@H](O)[C@@H]1O |  |  |  |  |  | inhibition [17]: Active
COc1ccc2cc3c(N)n[nH]c3nc2c1 | > 30 | 0.9 | 0.48 | 8.41 | 20 | 
Cc1cn([C@H]2C[C@H](N=[N+]=[N-])[C@@H](CO)O2)c(=O)[nH]c1=O [ZIDOVUDINE] |  |  |  |  |  | EC50 [13]: 2.47 µM
CCc1c(C(=O)Nc2ccccc2)c(C)nc2sc(C(N)=O)c(N)c12 | > 30 | 3 | 2.42 | 7.91 | > 100 | 
CCc1c(C)nc2sc(C(N)=O)c(N)c2c1C | > 30 | 0.9 | 1.07 | > 37.6 | 32 | Activity [18]: inactive; inhibition [6]: inactive; EC50 [7]: 3.8 µM; inhibition (HEK-293T): Dose-dependent effect; Activity [19]: Active; Activity [20]: Active; Activity [10]: Dose-dependent effect; EC50 [10]: 0.4 µM; EC50 [11]: > 15 µM; EC50 [13]: 0.29 µM; Activity [21]: Active; Activity [22]: Active; Activity [23]: inactive; Activity [24]: Active
COc1cccc(NC(=O)c2cc(Cl)nnc2Cl)c1 | > 30 | 4.9 | 8 | 18.5 | 50 | 
CCC(=C/[C@H](C)C/C=C/C(C)=C/[C@@H](C)C(=O)[C@@H](C)[C@H](O)[C@@H](C)C/C(C)=C/C(=O)O)/C=C/[C@@H]1OC(=O)C=C[C@@H]1C [LEPTOMYCIN B] |  |  | 0.00822 | 0.02 |  | 
Cc1ccc(NC(=O)c2sc(Cl)nc2C(F)(F)F)cc1 | 25 | 1.9 | 9.73 | > 39.5 | 18 | 
